# Only some compounds are listed: those with a hit (about 2.9% of all), similar ones and a draw of the others.
# Cneo AK release: Cryptococcus neoformans cell lysis inducers, primary screen, AK release luminescence, single concentration | C. neoformans lysis, adenylate kinase release luminescence, 4 h; normalised: neutral wells 0, clomiphene wells 100 | lysis activity, % at 15 µM | 360,000 compounds, 0.2% hits;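 active = mean lysis activity across replicates of at least 80%, whatever share of replicates individually reach that level; inactive = mean lysis activity below 80%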
#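 Assay system: Cryptococcus neoformans yeast cells / Dosing: single-point compound dose / Timing: 4 h at 37 °C static, read 1 h later / Measured by: luminescence of released adenylate kinase using an AK detection reagent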
# FGF22 binding: binders of human FGF22 protein, primary screen, FGF22 synaptogenesis inhibitor project, biophysical, thermal shift, single point. recombinant FGF22 thermal shift, SYPRO orange fluorescence; percent of sucrose octasulfate shift, DMSO zero. activity (Tm shift, normalised), % at 9.99 µM. 340,000 compounds, 1.5% hits. AID 651658, 2012;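 active = mean Tm shift, scaled 0 neutral to 100 positive control, at about 1.3% or above, every replicate too, limit read from the data; inconclusive = no clear call, values can overlap the other calls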
# Target sequence (Q9HCT0 whole entry, looked up): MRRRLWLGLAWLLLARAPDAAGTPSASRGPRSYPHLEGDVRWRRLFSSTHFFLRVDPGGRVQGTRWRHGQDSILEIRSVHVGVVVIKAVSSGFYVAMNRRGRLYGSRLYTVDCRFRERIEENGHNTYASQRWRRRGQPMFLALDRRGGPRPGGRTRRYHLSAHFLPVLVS
# rRNA inh HTS: reduced GFP signal of wild-type E. coli, primary screen, bacterial rRNA inhibitor project, GFP/RFP fluorescence, OD600, single point; E. coli WT GFP vs humanized-ribosome RFP mutants, 24 h; hits give low values; DMSO median 0, no signal -100; GFP signal change (wild-type ribosome), % (no concentration beside the values); 350,000 compounds, 1.6% hits; AID 720706, 2013;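 active = significant combined selectivity score with lowered wild-type GFP, culture density cut under 30%, mutant RFP and density less affected; inactive = any of these conditions unmet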
# PglD inh: C. jejuni PglD acetyltransferase inhibitors, primary screen, biochemical, DTNB colorimetric, single point. UDP-N-acetylbacillosamine N-acetyltransferase PglD (Campylobacter jejuni). purified PglD enzyme, DTNB colorimetric CoA detection. inhibition, % at 12.5 µM. 360,000 compounds, 0.098% hits. AID 602405, 2012; in the data active = inhibition above about 16%, passing the limit was not always enough; inconclusive = no clear call, values can overlap the other calls
# PGC1a acetyl inh: inhibitors of PGC1a acetylation signal, primary screen, cell-based, U2OS, AlphaScreen, inhibitor mode. 350,000 compounds, 0.17% hits. AlphaScreen anti-acetyl-lysine; with virally co-expressed GCN5 acetyltransferase. inhibition, % at 15.6 µM;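 active = every replicate shows inhibition of at least 40%; inconclusive = mean inhibition at least 40% but some replicate below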;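 also: 0% = neutral control wells and 100% = positive control wells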
# Vif imaging: HIV Vif self-association inhibitors, primary screen, imaging, HEK293T, single point; HEK293T cells, Vif self-association by quenched fluorescence, 24 h; inhibition, % at 7.49 µM; 340,000 compounds, 0.35% hits; in the data active = inhibition above about 50%, passing the limit was not always enough; inconclusive = no clear call, values can overlap the other calls; inactive = below about 31%
# * marks the source's active call; other numbers are inactive results; ? = inconclusive; nt = not tested or not shown.
SMILES,Cneo AK release,FGF22 binding,rRNA inh HTS,PglD inh,PGC1a acetyl inh,Vif imaging
O=C(O)c1cc(=O)c2ccccc2[nH]1,0.0,0.0,nt,-2.9,-3.7,-7.2
C[C@H]1CN([C@@H](C)CO)C(=O)c2cc(-c3ccncc3)cnc2O[C@H]1CN(C)C(=O)c1ccc(F)cc1,0.7,-0.1,6.0,-3.5,-0.1,nt
Cc1cccc(C)c1OCC(=O)NCc1ccccc1,0.8,0.1,-4.9,2.4,nt,nt
CN(C)C(=O)c1cccc(-c2ccc([C@@H]3[C@H]4CN(C(=O)C5CCCCC5)CC(=O)N4[C@H]3CO)cc2)c1,nt,nt,-11.1,nt,3.0,nt
Fc1ccc(-n2cc(-c3ccccc3)c3c(=S)nc[nH]c32)cc1,25.9,-0.4,-57.2,-3.3,-19.3,-4.3
CCCCOc1ccc(C(=O)N/C(=C/c2cccc([N+](=O)[O-])c2)C(=O)O)cc1,nt,51.8*,11.4,nt,12.9,1.4
O=C(OCc1c(-c2ccccc2)ncc2ccccc12)c1cccs1,1.9,-0.3,-20.6*,-0.4,nt,-4.7
O=C(Nc1ccc(C(=O)O)cc1)Nc1cccc([N+](=O)[O-])c1,nt,0.0,11.0,nt,nt,-0.7
Cc1ccc(S(=O)(=O)Nc2ccc(NC(=O)c3c(F)c(F)c(F)c(F)c3F)cc2)cc1,nt,0.1,-25.6*,nt,-11.4,-2.4
O=C(Cc1ccccn1)NCC[C@@H]1CC[C@@H](NC(=O)Nc2ccc(C(F)(F)F)cc2)[C@@H](CO)O1,3.7,0.1,-1.4,0.2,45.5*,nt
Cc1cccc(C(=O)N[C@H](C(=O)Nc2nc3ccccc3[nH]2)C(C)C)c1,nt,0.4,21.1,nt,nt,78.5*
COC(=O)c1ccc(N)c(CS(=O)(=O)c2ccc(Cl)cc2)c1,-0.2,-0.1,-3.1,3.3,1.9,-13.9
COc1ccc(CCNC(=O)[C@@]2(Sc3ccc(C)cc3)CC(=O)N(C(C)C)[C@@H]2c2ccc(CO)cc2I)cc1,7.8,1.3*,nt,4.5,-6.7,nt
Cc1ccc(NCC(=O)c2ccc([N+](=O)[O-])cc2)cc1,nt,nt,nt,nt,0.0,0.2
COc1ccc(-n2c(CNC(=O)COc3ccc(Cl)cc3Cl)n[nH]c2=S)cc1,nt,43.2*,-37.1,nt,nt,-0.9
Cc1ccc(NC(=O)c2ccccc2Cl)c(Cl)c1,-6.6,nt,nt,0.3,9.1,11.4
COc1ccc(S(=O)(=O)Nc2ccccc2C)cc1C(=O)N1CCOCC1,nt,42.7,5.2,nt,102.4*,-1.0
C[C@H]1CN([C@@H](C)CO)S(=O)(=O)c2ccc(-c3ccccc3)cc2O[C@H]1CN(C)C(=O)c1ccc2c(c1)OCO2,-1.8,-0.2,-14.1,-2.2,2.4,nt
O=C(CCN1C(=O)/C(=C/c2ccccc2)SC1=S)NCCCN1CCOCC1,2.3,41.7,-1.1,-3.3,56.4*,0.7
N#C[C@@H]1[C@@H](c2ccc(-c3ccccc3)cc2)[C@@H](CO)N1C(=O)Cc1ccncc1,-1.7,0.1,3.2,-0.9,63.3*,nt
Cc1cc(C)n2cc(CSc3nncn3C)nc2n1,nt,43.3*,6.2,nt,3.3,-2.3
COc1ccc(-n2c(=O)/c(=C\c3cccs3)s/c2=C(/C#N)C(=O)NCCN2CCOCC2)cc1,1.2,43.4*,nt,8.9,-2.8,0.4
O=C(NC(=O)c1cccc(F)c1)Nc1nc(-c2ccc(F)cc2)cc(C(F)(F)F)n1,nt,43.8*,10.3,nt,nt,-1.6
CC(C)C#Cc1ccc2c(c1)O[C@H](CN(C)CC1CCOCC1)[C@H](C)CN([C@@H](C)CO)S2(=O)=O,-1.2,0.0,3.6,-0.6,-16.6,nt
COc1cc([N+](=O)[O-])ccc1NC(=S)NNC(=O)c1ccc2c(c1)OCO2,0.9,1.0,-16.6*,-7.9,-4.5,nt
SMILES,Cneo AK release,FGF22 binding,rRNA inh HTS,PglD inh,PGC1a acetyl inh,Vif imaging
COc1ccc2c3c([nH]c2c1)[C@H](CO)N(C(=O)NC(C)C)CC31CCN(C(=O)c2cccnc2)CC1,nt,0.1,1.8,nt,nt,nt
C[C@H](O)C#Cc1ccc2c(c1)O[C@@H](CN(C)Cc1ccncc1)[C@H](C)CN([C@@H](C)CO)S2(=O)=O,-1.9,-0.1,-6.0,0.4,-12.0,nt
O=C(Nc1ccc(S(=O)(=O)NC2=NCCCCC2)cc1)c1cccs1,0.7,0.0,-1.5,1.5,-8.6,-1.3
CCN1CCN(CCCN(Cc2ccco2)C(=S)Nc2ccc(Cl)cc2)CC1,5.2,41.8,16.2,-9.0,-18.9,?
C[C@H]1CN([C@@H](C)CO)C(=O)c2cc(NS(=O)(=O)c3ccccc3)ccc2O[C@H]1CN(C)C(=O)NC1CCCCC1,-1.1,0.1,0.2,-1.0,0.4,nt
COc1ccc(S(=O)(=O)Nc2ccc3c(c2)CC(=O)N([C@@H](C)CO)C[C@@H](C)[C@H](CN(C)CC2CCCCC2)O3)cc1,3.8,0.0,0.3,0.0,-11.8,nt
Cc1ccccc1NC(=S)NCCc1c[nH]c2ccccc12,nt,0.3,-24.1*,nt,nt,3.6
CCCCN(Cc1ccccc1)S(=O)(=O)c1c(N)n(C)c(=O)n(C)c1=O,1.0,0.0,nt,-4.1,nt,-2.3
CC=Cc1ccc2n(c1=O)C[C@@H]1[C@@H](CO)[C@H](C(=O)N3CCc4ccccc4C3)[C@H]2N1Cc1ccncc1 (mixture of isomers),0.6,1.5*,-1.3,-0.6,-1.2,nt
O=C1CN(CCN2CC(=O)N(Cc3ccccc3)C(=O)C2)CC(=O)N1Cc1ccccc1,-0.6,43.6*,5.7,0.1,-6.3,nt
CCCNC(=O)N1C[C@@H](C)[C@H](OC)CN(C)C(=O)c2ccc(NS(C)(=O)=O)cc2OC[C@H]1C,52.1,-0.1,0.2,-0.7,-4.1,nt
CCOc1cccc2sc(N(CCCN(C)C)C(=O)c3ccc(S(=O)(=O)N(CC)Cc4ccccc4)cc3)nc12,12.9,0.2,-53.5,3.9,-12.9,-7.3
CCN(Cc1nc(-c2ccc(Cl)cc2)no1)CC1CCCO1 (stereo not given),-0.5,0.1,4.4,-2.2,nt,15.7
CCCn1c(C)cc(C(=O)COc2ccc(-c3nnco3)cc2)c1C,nt,43.2*,-3.3,nt,1.0,-0.2
O=C(c1cccc(Cl)c1)N1CCC2(CC1)NCCc1[nH]cnc12,-2.6,-0.1,11.9,2.4,nt,52.3*
COc1ccc(-c2cc(-c3cc(F)ccc3O)[nH]n2)cc1OC,-7.3,0.4,-33.3*,1.1,-8.9,-2.6
Cc1cc(Br)ccc1NC(=O)c1ccco1,-0.4,0.1,-22.3*,-1.1,nt,-7.9
